Bioassay records: PubChem, several laboratories
PP5 inh – blocks human protein phosphatase 5 activity; P53041; purified PP5c, OMFP substrate fluorescence; inhibition, % at 6.7 µM; 320,000 compounds, 0.18% hits; AID 1987;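 active means inhibition above the campaign's mean inhibition across all tested compounds plus 3 SD, cut at about 9.5% in these data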;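 further: 0% = DMSO only and 100% = 100 µM cantharidin control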
FID counter – counter-screen for HCV NS3 helicase inhibitors: DNA intercalator displacement. DNA fluorescent intercalator displacement, fluorescence. inhibition, % at 7.9 µM. 290,000 compounds, 0.17% hits. AID 1845; in the data active means inhibition above about 37%;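 further: 0% = vehicle and 100% = reference compound; higher means more ethidium bromide displaced from hairpin DNA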
HIF activator – HIF pathway transcriptional activation; U2OS HRE-luciferase reporter, luminescence; normalized: DMSO 0%, desferrioxamine 100%; activation, % at 7.5 µM (by protocol); 300,000 compounds, 0.32% hits; AID 1910;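 active means mean activation of at least 10% of the iron chelator positive control signal, with at least half of replicates also reaching 10%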
PP1 counter – counter-screen for PP5 inhibitors: inhibitors of human PP1-alpha; P62136; purified PP1alpha, OMFP fluorescence; inhibition, % at 6.7 µM; 320,000 compounds, 0.9% hits;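 active means inhibition above the mean inhibition of all tested compounds plus 3 SD, computed separately for each screening campaign, cut at about 15% in these data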
Target sequence (P62136 whole entry, looked up): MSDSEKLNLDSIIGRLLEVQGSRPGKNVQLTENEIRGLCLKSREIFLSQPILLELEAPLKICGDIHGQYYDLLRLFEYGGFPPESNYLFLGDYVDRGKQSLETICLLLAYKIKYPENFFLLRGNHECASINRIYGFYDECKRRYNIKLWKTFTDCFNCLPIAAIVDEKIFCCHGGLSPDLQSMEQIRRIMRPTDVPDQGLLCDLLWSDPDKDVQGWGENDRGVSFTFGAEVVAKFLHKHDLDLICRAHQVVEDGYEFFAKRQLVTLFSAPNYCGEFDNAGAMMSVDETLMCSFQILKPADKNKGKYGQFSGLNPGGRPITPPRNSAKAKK
HCV NS3 hel inh – blocks Hepatitis C virus NS3 helicase unwinding; NS3 helicase DNA unwinding, Cy5 molecular beacon fluorescence; inhibition, % at 10.9 µM; 290,000 compounds, 0.56% hits; AID 1800;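 active means inhibition above the mean of all tested compounds plus 3 SD, set per campaign, cut at about 35% in these data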;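 further: 0% = DMSO wells and 100% = thioflavine S control wells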
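System: HCV NS3 helicase fragment; control set: DMSO and thioflavine S; technique: Cy5 fluorescence at 0 and 60 min, beacon hairpin quenching; reagent: beacon DNA duplex substrate plus ATP; replicates: singlicate; schedule: 1 h reaction at 25 °C, ATP-initiated; medium: MOPS buffer pH 6.5 with MgCl2, DTT, Tween20, BSA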
* marks the source's active call; other numbers are inactive results. This is a sample that favours compounds with a hit; in the whole collection about 1.9% have one here.

For CCN(CC)c1ccc(/C=N/NC(=O)c2nnn(-c3nonc3N)c2C(C)C)c(O)c1 the results were PP5 inh 5.1, FID counter -2.0, HIF activator 89.4*, PP1 counter 9.2 and HCV NS3 hel inh 28.7.
O=C(CCc1nnc(-c2ccsc2)o1)NCc1ccccc1OC(F)(F)F was read as PP5 inh 3.2, FID counter -16.2, HIF activator 0.8, PP1 counter -5.3 and HCV NS3 hel inh 0.5.
CCCOC(=O)NC1C(NC(=O)OCCC)N(C)C(=O)N1C (stereo not given) was read as PP5 inh 0.2, FID counter -0.8, HIF activator 153.0*, PP1 counter -3.0 and HCV NS3 hel inh -0.6.
For CN(C)c1ccc(CNCc2cccnc2)cc1 the results were PP5 inh -2.5, HIF activator 0.3 and PP1 counter -2.5.
For CCCOc1ccc(C(=O)Nc2ccc(S(=O)(=O)N3C[C@@H]4C[C@@H](C3)c3cccc(=O)n3C4)cc2)cc1 the results were PP5 inh 1.8 and PP1 counter -1.4.
For CCCNC(=O)c1cc2nc(-c3ccccc3)cc(C(F)(F)F)n2n1 the results were PP5 inh -1.2, FID counter -7.8, HIF activator 96.2*, PP1 counter -3.9 and HCV NS3 hel inh 2.7.
O=C(NCCCc1ccccn1)C1CCC(=O)N(Cc2cccc(F)c2)C1 (stereo not given) was read as PP5 inh 2.1, FID counter -11.8, HIF activator 3.9, PP1 counter 0.6 and HCV NS3 hel inh 5.2.
Screening Cc1ccc(C)c(NC(=S)NCCSc2ccc(Cl)cc2)c1 returned PP5 inh 2.3, FID counter -8.2, HIF activator -0.1, PP1 counter 3.5 and HCV NS3 hel inh -15.4.
For Cc1ccccc1NC(=O)c1c(C)[nH]c(=S)c(C#N)c1-c1ccco1 the results were PP5 inh 1.0, FID counter 21.6, HIF activator -0.6, PP1 counter 1.8 and HCV NS3 hel inh 49.1*.
`COC(=O)c1c(NC(=O)CN2C(=O)NC3(CCc4ccccc4C3)C2=O)sc2c1CCCCC2` (stereo not given) gave PP5 inh 4.4, FID counter -5.6, HIF activator 0.0, PP1 counter 15.4* and HCV NS3 hel inh 4.1.
`Cn1c(CCN2CCOCC2)nc2cc(NC(=O)COc3ccc([N+](=O)[O-])cc3)ccc21` gave PP5 inh -0.9, FID counter 1.9, HIF activator 1.1, PP1 counter 7.0 and HCV NS3 hel inh 4.4.
For COc1cc2ccccc2cc1C(=O)Nc1nnc(-c2ccncc2)o1 the results were PP5 inh 3.5, FID counter -43.7, HIF activator -0.1, PP1 counter -1.4 and HCV NS3 hel inh -3.5.
Screening Cc1c(Cl)cccc1NC(=O)CNC(=O)C1CCN(C(=O)Nc2ccccc2)CC1 returned PP5 inh -0.8 and PP1 counter 2.5.
CC(=O)N1CCc2[nH]c3ccccc3c2C1 was read as PP5 inh 3.0, FID counter -4.6, HIF activator -0.9, PP1 counter -7.3 and HCV NS3 hel inh 0.3.
For COc1ccc(/C=C/C(=O)c2ccccc2)cc1Cn1nnc2ccccc21 the results were PP5 inh 3.3, FID counter -23.2, HIF activator 0.4, PP1 counter 9.5 and HCV NS3 hel inh -21.7.
`N#C/C(=C\c1ccc(/C=C(/C#N)c2nn(CCO)c(N)c2C#N)cc1)c1nn(CCO)c(N)c1C#N` gave PP5 inh -0.5, FID counter 5.0, HIF activator 154.5*, PP1 counter -1.4 and HCV NS3 hel inh 16.4.
`COc1ccc(/C=C2\C(=O)NC(=S)N2C(=O)c2ccc(C)cc2)cc1` gave PP5 inh 0.3, FID counter -6.3, HIF activator 0.4, PP1 counter 15.7* and HCV NS3 hel inh 12.7.
CCCCSc1nc2c(cc1C#N)CCC2 was read as PP5 inh 0.9, FID counter 2.5, PP1 counter 1.0 and HCV NS3 hel inh 4.9.
CCCCCCCCCS(=O)(=O)N/N=C/c1cccc([N+](=O)[O-])c1 was read as PP5 inh 2.3, FID counter -5.1, HIF activator 70.5*, PP1 counter 1.5 and HCV NS3 hel inh 3.3.
Screening Cc1cc(C)c(C)c(S(=O)(=O)N2CCC(C(=O)NCCCN3CCOCC3)CC2)c1C returned PP5 inh -0.9 and PP1 counter -0.7.
COc1ccc(/C=C2\SC(=S)N(CCC(=O)N(CCO)c3ccccc3)C2=O)cc1OC was read as PP5 inh -0.5, FID counter -36.7, HIF activator 0.0, PP1 counter -1.4 and HCV NS3 hel inh 1.7.
For Cc1cccc(Cc2cnc(N3C(=N)SC(c4ccccc4)C3=O)s2)c1 (stereo not given) the results were PP5 inh 2.8, FID counter -10.6, HIF activator 0.4, PP1 counter 15.2* and HCV NS3 hel inh 12.2.
Screening CCOC(=O)/C=C/C(=O)OCC(=O)N1CCN(C(=O)c2ccco2)CC1 returned PP5 inh 0.6, FID counter -12.2, HIF activator -0.2, PP1 counter -4.2 and HCV NS3 hel inh 10.2.
Screening Nc1cc(OC(=O)c2cccs2)nn1S(=O)(=O)c1ccc(F)cc1 returned PP5 inh 0.6, FID counter 2.5, HIF activator 0.1, PP1 counter -4.1 and HCV NS3 hel inh -1.6.
For COc1ccccc1-c1nc(SCC(=O)NCc2ccco2)c2c(=O)n(C)c(=O)n(C)c2n1 the results were PP5 inh 5.0, FID counter -41.7, HIF activator -0.4, PP1 counter -1.4 and HCV NS3 hel inh -3.1.
Screening Nc1nonc1-n1nnc(C(=O)N/N=C/c2cc(Cl)ccc2O)c1CN1CCCCCC1 returned PP5 inh 1.9, HIF activator 1.6 and PP1 counter 16.3*.
For COc1ccc(C(=O)NCCS(=O)(=O)N2CCc3ccccc3C2)cc1 the results were PP5 inh 2.1, HIF activator -0.2 and PP1 counter -1.9.
For Cc1ccc(O)c(/C=N/NC(=O)CN2CCCC2)c1 the results were PP5 inh -0.5, FID counter 1.3, HIF activator 14.8*, PP1 counter -4.7 and HCV NS3 hel inh -3.8.
Screening Cn1cccc1CC(=O)N/N=C\c1c2ccccc2cc2ccccc12 returned PP5 inh 0.2, FID counter -20.0, HIF activator 0.1, PP1 counter 15.9* and HCV NS3 hel inh 26.4.
For CCN(CC)c1ccc(/C=N/NC(=O)c2ccc3nc[nH]c3c2)c(O)c1 the results were PP5 inh 1.4, FID counter -7.6, HIF activator 95.6*, PP1 counter 4.1 and HCV NS3 hel inh -6.0.
Screening Cc1ccccc1OCc1nnc(SCC(=O)Nc2ccc3nc(SCC(=O)Nc4ccccc4)sc3c2)n1C returned PP5 inh 0.2, FID counter -2.1, HIF activator 0.3, PP1 counter 16.8* and HCV NS3 hel inh -2.2.
For O=C(NCCCN1CCCC1)Nc1ccccc1[N+](=O)[O-] the results were PP5 inh -1.0, FID counter -10.1, HIF activator 0.0, PP1 counter 0.9 and HCV NS3 hel inh 7.7.
Screening CS(=O)(=O)N(CC(=O)N1CCN(c2ccccc2)CC1)c1ccc(Cl)c(C(F)(F)F)c1 returned PP5 inh 4.3, FID counter -28.9, HIF activator 0.2, PP1 counter -1.3 and HCV NS3 hel inh -4.7.
